# Compounds with a hit are over-represented: about 2% of the library has one in this group of screens.
# PvdQ acylase: P. aeruginosa PvdQ acylase inhibition | inhibition, % at 10 µM | 340,000 tested, 0.063% active | purified PvdQ acylase, fluorescence plate reader; in the data active = inhibition above about 30%, passing the limit was not always enough;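 also: 0% = vehicle neutral wells and 100% = reference inhibitor wells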
# ATG4B inhibitor: ATG4B (human) cysteine protease inhibition; Q9Y4P1; ATG4B cleavage of LC3-PLA2, NBD-HPC fluorescence, 1 h; inhibition, % at 8.33 µM; 340,000 tested, 0.51% active; AID 504462; in the data active = inhibition above about 40%
# Target sequence (Q9Y4P1 whole entry, looked up): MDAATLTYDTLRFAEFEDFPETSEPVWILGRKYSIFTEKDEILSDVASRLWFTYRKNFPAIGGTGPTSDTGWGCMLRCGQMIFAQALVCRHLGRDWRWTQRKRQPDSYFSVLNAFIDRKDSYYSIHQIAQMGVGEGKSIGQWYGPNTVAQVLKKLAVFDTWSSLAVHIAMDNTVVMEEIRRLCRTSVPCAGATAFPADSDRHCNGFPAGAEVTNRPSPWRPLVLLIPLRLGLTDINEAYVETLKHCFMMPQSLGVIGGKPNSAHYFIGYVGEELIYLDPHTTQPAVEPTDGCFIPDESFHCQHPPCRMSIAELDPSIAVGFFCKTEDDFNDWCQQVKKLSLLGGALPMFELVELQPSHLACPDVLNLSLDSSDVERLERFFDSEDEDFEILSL
# beta cell repl: inducers of beta-cell replication in MIN6 cells; 330,000 tested, 0.29% active; MIN6 cells proliferation, ATPlite luminescence, 48 h; cells starved in 0.2% serum; 100% = growth in 10% serum; proliferation, % at 10 µM; AID 2380;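 active = compounds whose signal lies at least 3.5 SD above the mean of all wells on their plate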;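 also: 0% = DMSO-treated cells in low-serum medium and 100% = 10% serum control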
# IMP-1 inhibitor: inhibitors of Pseudomonas aeruginosa IMP-1 metallo-beta-lactamase; purified IMP-1, nitrocefin hydrolysis, epi-absorbance fluorescence; inhibition, % at 5.6 µM; 290,000 tested, 0.45% active; AID 1556;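 active = inhibition above the mean plus 3 SD of all compounds in the same screening run, cut at about 4.5% in these data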;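 also: 0% = IMP-1 with DMSO and 100% = DMSO wells lacking enzyme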
#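 Assay system: purified recombinant IMP-1 beta-lactamase. Input: IMP-1 0.2 nM before substrate addition. Buffer or medium: Zinc- and detergent-supplemented HEPES buffer, pH 7.1. Schedule: 25 °C, 15 min preincubation, 25 min reaction. Signal: Epi-absorbance fluorescence, 480 nm excitation, 530 nm emission. Evaluation: percent inhibition from optical density relative to buffer-blank wells.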
# HKDC1 inh: HKDC1 (human) hexokinase inhibition | Q2TB90 | 340,000 tested, 0.16% active | AID 493160 | recombinant HKDC1, G6PDH/diaphorase resazurin coupled fluorescence | inhibition, % at 20 µM;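 active = inhibition above about 35% when tested at 20 µM, limit read from the data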;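 also: plate controls were DMSO wells with enzyme for no effect and DMSO wells lacking enzyme for full effect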
#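 test system = in-house recombinant HK5 (HKDC1) enzyme | amount = HKDC1 at 5 µg/mL | control set = DMSO-enzyme wells negative, buffer-substituted wells positive | compound = one dose of 20 µM, 1% DMSO | schedule = reaction time 90 min, room temperature, protected from light | technique = resorufin fluorescence at 613 nm | reagent = glucose with 1 mM ATP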
# VIM-2 inhibitor: inhibitors of Pseudomonas aeruginosa VIM-2 metallo-beta-lactamase; purified VIM-2, nitrocefin hydrolysis, epi-absorbance fluorescence; inhibition, % at 5.6 µM; 290,000 tested, 0.89% active; AID 1527;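 active = inhibition above the mean of all tested compounds plus 3 SD, cutoff set per screening run, cut at about 7.5% in these data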;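 also: red hydrolysis product quenches plate fluorescence so inhibitors raise well fluorescence; 0% = enzyme with DMSO and 100% = DMSO without enzyme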
# The depositor's hits bear a star; nt = not tested or not shown.
SMILES,PvdQ acylase,ATG4B inhibitor,beta cell repl,IMP-1 inhibitor,HKDC1 inh,VIM-2 inhibitor
CCOC(=O)c1oc2ccccc2c1NC(=O)COc1cccc(OC)c1,-9,2,0,-3,-13,-2
Cc1ccsc1/C=C/c1n[nH]c(=O)c(C#N)c1C,0,5,0,1,-4,0
Cc1ccc[n+](/C(C(=S)NCc2ccco2)=C(/[O-])c2ccccc2Cl)c1,10,8,1,5.6*,4,-3
c1cncc(-c2nnc(-c3ccco3)o2)c1,-6,-1,-2,-2,-4,-1
CC(=O)c1ccc(NC(=O)c2ccc3nc(-c4ccco4)c(-c4ccco4)nc3c2)cc1,-3,26,-2,0,41*,-2
COc1ccc(Cn2c(=N)c(C(=O)NCC3CCCO3)cc3c(=O)n4ccccc4nc32)cc1 (stereo not drawn),10,-5,3,-3,-4,9.2*
CSc1ccccc1NC(=O)CN(Cc1ccccc1)S(C)(=O)=O,-5,-10,4,-3,-4,-1
CCc1[nH]nc2c1C1(CCN(C(=O)OCc3ccccc3)CC1)C(C#N)=C(N)O2,-1,-6,-2,0,4,11*
CCCCNC(=O)NS(=O)(=O)c1ccc(NC(=O)CCC(=O)c2cccs2)cc1,-2,-19,4,1,6,-3
COc1ccc(O)c(-c2[nH]ncc2C(=O)c2cccc(C)c2)c1,-12,1,1,5.1*,-1,-1
CCN1CCN(C(=O)C2CCN(c3nnc(C)c4c(C)n(-c5ccc(C)cc5)nc34)CC2)CC1,-14,4,-3,1,-8,9.1*
O=C(NCC(c1cccnc1)N1CCN(c2ccc(F)cc2)CC1)c1ccc(F)cc1 (stereo not drawn),13,0,4,0,-6,-2
O=[N+]([O-])c1ccccc1N/N=C1\CC2CC=CC12 (stereo not drawn),58*,5,0,-3,-2,-2
Cc1ccc(N=Cc2sc(O)c3ccccc23)c(C)c1,-17,-11,0,28*,-2,4
Cc1ccc(C(=O)Nc2ccc(Cl)cn2)cc1S(=O)(=O)N1CCOCC1,-13,-9,-3,-2,-2,-3
Cc1ccccc1NC(=O)CSc1nc(N)c(C#N)c(-c2cccs2)c1C#N,-1,12,-1,12*,-4,-4
Cc1ccc2scc(CN3CCCC3)c2c1,38*,-9,1,nt,2,nt
COc1ccc(-c2cc(C(=O)Nc3cc(Cl)ccc3O)no2)cc1,-5,-1,-3,25*,11,-5
c1cncc(Nc2c3ccccc3nc3ccccc23)c1,6,-6,-2,-1,11,10*
COc1ccc(Oc2nc(-c3ccncc3)nc3ccccc23)cc1,3,-10,-3,-3,5,-5
Cc1oc2c(C)c3oc(=O)c(CCC(=O)NCCCN4CCCC4=O)c(C)c3cc2c1C,-8,-27,-1,0,1,-1
Nc1ccc(Br)c2c1C(=O)c1ccccc1C2=O,nt,17,2,-3,1,10*
O=[N+]([O-])c1cccc(NNS(=O)(=O)c2ccccc2F)c1,5,4,-5,-4,-2,0
COc1cccc(CN(C(=O)Cc2c[nH]c3ccccc23)C(C(=O)NC2CCCCC2)c2ccc(C)o2)c1 (stereo not drawn),10,11,0,22*,0,-2
Cc1ccc(N(C(=O)c2cnccn2)C(C(=O)NC2CCCCC2)c2ccc(O)cc2)cc1 (stereo not drawn),-5,-7,-1,-2,-15,-7
SMILES,PvdQ acylase,ATG4B inhibitor,beta cell repl,IMP-1 inhibitor,HKDC1 inh,VIM-2 inhibitor
CCOC(=O)C1=C(c2ccccc2)Nc2ncnn2C1c1ccc(C(=O)O)cc1 (stereo not drawn),-10,-3,-4,1,-6,2
CCOC(OCC)c1cn(Cc2ccc3c(c2)C(=O)c2ccccc2C3=O)nn1,nt,nt,-8,-1,nt,9.9*
COc1cccc(-c2cc(C(F)(F)F)nc(-n3cncn3)n2)c1,-5,-8,1,-4,-3,8.7*
O=[N+]([O-])c1ccc(CN2CCN(c3nc4ccccc4s3)CC2)cc1,2,3,-3,0,-4,0
Cc1cc2n(c(=O)c1C#N)CCCN2c1cccc(Cl)c1,-6,19,-1,3,14,10*
COc1ccc(C2NCCc3c2[nH]c2ccccc32)cc1COc1ccc(F)cc1 (stereo not drawn),39*,19,-6,-4,5,-6
CCOc1ccc(-c2cnc3ccccc3n2)cc1,90*,-5,-2,-3,0,-1
Cc1ccccc1CNC1CCCCC1,11,-11,0,-2,-1,0
Cc1cccc(CC2CC(=O)N(c3nc4ccccc4s3)C2=O)c1 (stereo not drawn),-18,-22,-1,8.6*,5,1
Cc1cccc(C)c1NC(=O)C1CCN(S(C)(=O)=O)CC1,-22,0,-4,0,5,0
C[N+](C)(C)CCC(=O)N1C/C(=C/c2ccccc2)C(=O)/C(=C\c2ccccc2)C1,-21,16,nt,nt,15,nt
Cc1ccn2c(CNCC3OCCc4ccccc43)c(C(=O)N3CCCCCC3)nc2c1 (stereo not drawn),-13,-6,5,-3,-12,-3
O=C(O)c1ccc(S(=O)(=O)c2ccc3c(c2)C(=O)N(NC(=O)c2ccccc2)C3=O)cc1,-8,4,2,5.1*,5,-2
OC(CCCC(O)c1ccccc1)c1ccccc1 (stereo not drawn),-11,-7,nt,nt,-3,nt
CCN1CCCC1CNc1ncnc2c1[nH]c1ccc(Cl)cc12 (stereo not drawn),-7,-8,-6,2,7,12*
COC(=O)c1c(NC(=O)Cc2cccs2)sc(C)c1C,-16,15,2,1,-3,1
CC(C)(O)c1[nH]c2ccc(C#N)cc2c1C(C)(C)O,nt,-3,-2,4.9*,-6,3
Cc1ccc(-c2c(NCCc3ccccc3)c(=O)c2=O)cc1,4,4,-1,5.3*,4,-1
C=CCn1c(SCC(=O)N2CCN(c3ccccc3)CC2)nc2c([nH]c3ccccc32)c1=O,-16,0,0,-1,-6,1
O=C(CSc1ccccc1)N1CCCC(N2CCN(c3ccc(F)cc3)CC2)C1 (stereo not drawn),6,0,-1,-5,0,-1
COc1ccc(C(=O)N/C(=C\c2cn(C)c3ccccc23)C(=O)OCC(C)C)cc1,-7,-9,0,-2,-3,0
COc1cc(C(=O)OCC(=O)Nc2ccc(C)cc2)cc(OC)c1OC,-15,-4,0,-2,-2,-5
